Source: PubChem BioAssay
Active and inactive are the calls of the source. Cut-off read from the data, not from the text of the source, unless noted: active = inhibition above about 30%; inactive = the rest.

How the values were obtained:
[1] = reducers of endogenous Her2 protein level, primary screen, SKBR3 breast tumor cells, AlphaScreen, ATP viability (AID 461;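 active = Her2 level under about 52% in both replicate screens, with viability over 70% of control, limit read from the data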;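 for Her2 level: lower value means less Her2 protein in the cells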;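 for viability: percent of carrier control wells set as 100% viability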); conditions: 18-24 h, measured here: SKBR3 viability, ATP luminescence, at 10 µM
[2] = biological target: Receptor tyrosine-protein kinase erbB-2 (Homo sapiens) (UniProt P04626); assay: as above; conditions: 18-24 h, at 10 µM, stronger effect = lower value
Sequence of Receptor tyrosine-protein kinase erbB-2 (Homo sapiens) (P04626 whole entry, looked up): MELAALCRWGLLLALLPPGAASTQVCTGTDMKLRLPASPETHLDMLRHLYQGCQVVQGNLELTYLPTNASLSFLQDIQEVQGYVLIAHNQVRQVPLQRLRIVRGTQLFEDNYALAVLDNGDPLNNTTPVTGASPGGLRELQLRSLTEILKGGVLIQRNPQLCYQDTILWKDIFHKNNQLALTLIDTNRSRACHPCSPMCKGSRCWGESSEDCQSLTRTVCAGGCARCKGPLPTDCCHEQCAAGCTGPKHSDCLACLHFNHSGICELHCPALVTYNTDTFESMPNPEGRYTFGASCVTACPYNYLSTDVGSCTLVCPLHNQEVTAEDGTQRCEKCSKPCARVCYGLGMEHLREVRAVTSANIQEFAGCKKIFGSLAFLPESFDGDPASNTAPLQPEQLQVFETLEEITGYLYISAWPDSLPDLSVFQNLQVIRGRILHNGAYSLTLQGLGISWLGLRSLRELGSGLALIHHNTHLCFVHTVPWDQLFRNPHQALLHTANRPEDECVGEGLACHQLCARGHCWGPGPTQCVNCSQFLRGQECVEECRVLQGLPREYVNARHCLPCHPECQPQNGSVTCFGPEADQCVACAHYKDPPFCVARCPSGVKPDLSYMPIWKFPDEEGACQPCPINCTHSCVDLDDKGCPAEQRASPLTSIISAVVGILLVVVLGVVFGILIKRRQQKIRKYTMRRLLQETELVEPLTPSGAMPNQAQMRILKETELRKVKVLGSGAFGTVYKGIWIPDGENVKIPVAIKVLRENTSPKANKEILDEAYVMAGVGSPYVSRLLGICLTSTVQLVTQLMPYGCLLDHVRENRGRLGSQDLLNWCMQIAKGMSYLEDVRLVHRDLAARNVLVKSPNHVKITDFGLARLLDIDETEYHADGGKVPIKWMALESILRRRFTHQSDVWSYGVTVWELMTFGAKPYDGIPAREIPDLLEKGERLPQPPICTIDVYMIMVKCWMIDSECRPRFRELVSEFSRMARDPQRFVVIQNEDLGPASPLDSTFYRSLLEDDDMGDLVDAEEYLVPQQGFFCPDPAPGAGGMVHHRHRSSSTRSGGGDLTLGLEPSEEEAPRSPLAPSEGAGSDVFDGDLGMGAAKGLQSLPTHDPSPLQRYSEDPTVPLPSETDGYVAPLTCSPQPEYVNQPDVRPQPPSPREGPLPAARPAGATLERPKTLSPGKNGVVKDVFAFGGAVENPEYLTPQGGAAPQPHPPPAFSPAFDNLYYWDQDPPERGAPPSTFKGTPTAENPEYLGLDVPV

[3] = SK-BR-3 cell growth inhibitors, pilot screen, 24 h, human (AID 572;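 active = viability at or below 10% of carrier control in both of two separate runs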;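 note: compound exposure lasted between 18 and 24 h rather than exactly 24 h; 100% = carrier-treated control wells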); conditions: SK-BR-3 viability, CellTiter-Glo luminescence, at 10 µM, stronger effect = lower value
[4] = HUVEC growth inhibition – cell-based, human, primary screen (AID 575;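 active = viability at or below 30% in both replicate assays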;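 note: 100% = median of untreated cell wells with 0.1% DMSO on each plate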); conditions: HUVEC proliferation, CellTiter-Glo luminescence, 72 h; at 10 µM; stronger effect = lower value
In short: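 Test system: primary human umbilical vein endothelial cells; medium: endothelial basal medium with 2% FBS plus growth supplements; dosing: 10 µM compound only; times: 72 h treatment at 37 °C; signal: CTG luminescence; read-out: % viability relative to median vehicle-well signal on each plate; control set: vehicle and MePR control wells; plate: 384-well, collagen-coated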

[5] = growth inhibitors of H69AR lung tumor, primary screen, human, duplicate replicates (AID 580;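 active = viability at or under a set limit in both replicates, limit being median viability minus 3 SD, cut at about 48% in these data, passing the limit was not always enough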;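 note: 100% = mean luminescence of untreated wells and 0% = no signal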); conditions: H69AR lung tumor cells viability, ATP luminescence, 72 h; at 10 µM; stronger effect = lower value
[6] = reversal of MRP1-mediated doxorubicin resistance, pilot screen, H69AR cells, doxorubicin co-treatment (AID 601;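 active = viability loss from added drug above about 55%, and viability with drug at most 40%, in both replicates, limit read from the data, passing the limit was not always enough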); conditions: CellTiter-Glo, 72 h, at 10 µM; for differential viability (reversal): stronger effect = higher value
[7] = 384-well plate pilot, post-Golgi transport modulator project, inhibition of yeast transport mutant growth (AID 636; in the data active = inhibition above about 31%); conditions: absorbance 615 nm, about 18 h, stronger effect = higher value
[8] = growth suppression of yeast trafficking mutant, preliminary HTS, modulators of trafficking downstream of Golgi apparatus project, 1536-format plate, OD 615 nm (AID 637); conditions: yeast transport mutant growth, absorbance 615 nm, 18 h; stronger effect = higher value
[9] = H69AR cells + 2 uM doxorubicin, measured here: viability with 2 uM doxorubicin, stronger effect = lower value
[10] = H69AR cells, compound alone cytotoxicity

Compound	viability [1]	Her2 level [2]	viability [3]	viability [4]	viability [5]	differential viability (reversal) ([6]; H69AR cells + 2 uM doxorubicin)	viability [6, 9]	viability [6, 10]	inhibition [7]	inhibition [8]
C/C(N)=C(\C#N)C(=O)NCCc1ccccn1	81%	102% (inactive)	81% (inactive)	108% (inactive)	114% (inactive)	7.44% (inactive)	107%	114%	-1.45% (inactive)	1.48% (inactive)
COCC(=O)N(Cc1nc2ccccc2c(=O)[nH]1)Cc1cccs1	103%	100% (inactive)	103% (inactive)	93.3% (inactive)	98.8% (inactive)	-2.5% (inactive)	101%	98.8%	-3.07% (inactive)	-0.65% (inactive)
CC(c1ccccc1)N1C(=O)c2ccc(C(=O)NCc3ccco3)cc2C1=O (stereo not given)	104%	84% (inactive)	104% (inactive)	93.6% (inactive)	95.7% (inactive)	5.55% (inactive)	90.1%	95.7%	-3.16% (inactive)	-4.92% (inactive)
CCOC(=O)N1CCN(Cc2cc(=O)oc3ccc4ccccc4c23)CC1	91.5%	86% (inactive)	91.5% (inactive)	79.9% (inactive)	87.3% (inactive)	7.66% (inactive)	79.6%	87.3%	-7.07% (inactive)	2.86% (inactive)
CC(C)Cc1nc(S(=O)(=O)c2ccc(Cl)cc2)c(N2CCOCC2)o1	128%	94.5% (inactive)	128% (inactive)	87.8% (inactive)	90.7% (inactive)	0.63% (inactive)	90.1%	90.7%	-5.06% (inactive)	1.75% (inactive)
COc1ccc(-c2[nH]nc3c2C(c2ccccc2OC(=O)N2CCOCC2)C(C#N)=C(N)O3)cc1 (stereo not given)	120%	85.5% (inactive)	120% (inactive)	96.2% (inactive)	88.9% (inactive)	1.89% (inactive)	87%	88.9%	-1.58% (inactive)	-1.45% (inactive)
Cn1ccnc1SCCC#N	100%	89.5% (inactive)	100% (inactive)	92.5% (inactive)	99% (inactive)	1.65% (inactive)	97.3%	99%	-2% (inactive)	11% (inactive)
COc1ccccc1CN1C(=S)SC(C)(C)C1NO (stereo not given)	100%	93.5% (inactive)	100% (inactive)	73.8% (inactive)	98.3% (inactive)	8.72% (inactive)	89.6%	98.3%	-3.73% (inactive)	2.42% (inactive)
CCc1cc2c(=O)n(C(C)C(=O)OC3CCCCC3)cnc2s1 (stereo not given)	102%	117% (inactive)	102% (inactive)	90.1% (inactive)	81.6% (inactive)	-4.32% (inactive)	85.9%	81.6%	-6.62% (inactive)	-5.83% (inactive)
CCC(C)(C(=O)NC1CCCCC1)N(CC1CCCO1)C(=O)c1ccccn1 (stereo not given)	82%	99% (inactive)	82% (inactive)	91.6% (inactive)	89% (inactive)	-1.55% (inactive)	90.6%	89%	-0.26% (inactive)	-1.15% (inactive)
Cc1ccc2c(c1C)NC(C)CC2C (stereo not given)	100%	82% (inactive)	100% (inactive)	103% (inactive)	97.2% (inactive)	8.96% (inactive)	88.2%	97.2%	-0.39% (inactive)	-0.73% (inactive)
COc1cc(CNc2ccc(N3CCOCC3)c(C(=O)O)c2)ccc1OCC(N)=O	106%	102% (inactive)	106% (inactive)	97.4% (inactive)	99.9% (inactive)	0.83% (inactive)	99.1%	99.9%	-4.67% (inactive)	-2.13% (inactive)
CCCCc1nc(NCCNC(=O)c2ccco2)c(C#N)c2c1CSC(C)(C)C2	84.5%	100% (inactive)	84.5% (inactive)	78.7% (inactive)	86.7% (inactive)	15.8% (inactive)	70.9%	86.7%	-5.2% (inactive)	-7.38% (inactive)
COc1ccc(-c2nc3c(c(=O)n(C)c(=O)n3C)n2CC2CC(c3ccccc3)=NO2)cc1OC (stereo not given)	85.5%	85% (inactive)	85.5% (inactive)	63.4% (inactive)	6.03% (active)	1.44% (inactive)	4.58%	6.03%	-6.76% (inactive)	2.22% (inactive)
CCC(=O)Nc1ccc(NC(=O)c2cccc(OC)c2)nc1	94%	92.5% (inactive)	94% (inactive)	101% (inactive)	97.8% (inactive)	7.67% (inactive)	90.2%	97.8%	0.14% (inactive)	-6.56% (inactive)
CN1CC(=O)N(CC(=O)NCCc2ccc(F)cc2)c2ccccc2C1=O	95%	90.5% (inactive)	95% (inactive)	105% (inactive)	90% (inactive)	-3.62% (inactive)	93.6%	90%	-6.36% (inactive)	1.75% (inactive)

Compound	viability [1]	Her2 level [2]	viability [3]	viability [4]	viability [5]	differential viability (reversal) ([6]; H69AR cells + 2 uM doxorubicin)	viability [6, 9]	viability [6, 10]	inhibition [7]	inhibition [8]
O=C(C1CCCCC1)N1CCC(c2nc3c(nnn3Cc3c(F)cccc3Cl)c(=O)[nH]2)CC1	87.5%	96.5% (inactive)	87.5% (inactive)	85.2% (inactive)	71.3% (inactive)	48.4% (inactive)	22.9%	71.3%	-3.77% (inactive)	-6.39% (inactive)
Cc1cc(C(=O)Nc2ccccc2C#N)n(-c2ccccc2)n1	97.5%	100% (inactive)	97.5% (inactive)	92.8% (inactive)	93.9% (inactive)	-3.06% (inactive)	97%	93.9%	2.93% (inactive)	0% (inactive)
[O-][n+]1c2ccc3nonc3c2nn1-c1ccccc1Cl	136%	124% (inactive)	136% (inactive)	89.3% (inactive)	95.1% (inactive)	16.1% (inactive)	79%	95.1%	-0.4% (inactive)	-6.45% (inactive)
N#Cc1cn(CC(=O)N2CCCC2)c2ccccc12	118%	85% (inactive)	118% (inactive)	100% (inactive)	93.6% (inactive)	8.44% (inactive)	85.2%	93.6%	-3.29% (inactive)	1.15% (inactive)
COc1cccc(N2CCN(Cc3cccnc3)CC2)c1	81.5%	97.5% (inactive)	81.5% (inactive)	93% (inactive)	87.8% (inactive)	-7.62% (inactive)	95.4%	87.8%	-0.38% (inactive)	3.33% (inactive)
CCCc1nnc2n1N=C(c1ccc(OC)c(OC)c1)CS2	85%	80% (inactive)	85% (inactive)	68.7% (inactive)	69.9% (inactive)	3.1% (inactive)	66.8%	69.9%	-5.33% (inactive)	2.62% (inactive)
COc1ccccc1-c1cn[nH]c(=S)n1	101%	108% (inactive)	101% (inactive)	100% (inactive)	96.1% (inactive)	3.25% (inactive)	92.9%	96.1%	1.07% (inactive)	-8.06% (inactive)
Cc1cc2c(s1)c1cnn(CC(=O)NCCc3ccccc3)c(=O)c1n2C	120%	98.5% (inactive)	120% (inactive)	118% (inactive)	87.1% (inactive)	5.06% (inactive)	82%	87.1%	-5.81% (inactive)	-3.5% (inactive)
Cn1c2c(c(=O)n(C)c1=O)C(CC(=O)Nc1ccccc1)C(=O)N2 (stereo not given)	106%	78.5% (inactive)	106% (inactive)	106% (inactive)	108% (inactive)	21.8% (inactive)	86.4%	108%	-2.97% (inactive)	8.57% (inactive)
O=C(c1ccccc1Cl)N1CCc2ccccc2C1	97%	75% (inactive)	97% (inactive)	97.1% (inactive)	83% (inactive)	1.55% (inactive)	81.5%	83%	-8.49% (inactive)	-5.4% (inactive)
CCOc1ccc2[nH]c(=O)c(C(c3nnnn3CC3CCCO3)N3CCc4ccccc4C3)cc2c1 (stereo not given)	97%	82.5% (inactive)	97% (inactive)	81.1% (inactive)	85.8% (inactive)	36.5% (inactive)	49.2%	85.8%	-4.93% (inactive)	2.62% (inactive)
CCc1nc(C)c(-c2ccccc2)c(=O)[nH]1	102%	120% (inactive)	102% (inactive)	81.8% (inactive)	113% (inactive)	25.6% (inactive)	87.2%	113%	-3.2% (inactive)	-8.39% (inactive)
CC(c1nnc(SCC(=O)Nc2sccc2C#N)n1-c1ccc(Cl)cc1)N(C)C (stereo not given)	103%	74% (inactive)	103% (inactive)	91.8% (inactive)	75.4% (inactive)	-5.88% (inactive)	81.2%	75.4%	-3.68% (inactive)	0.79% (inactive)
COc1ccccc1NC(=O)C1=C(C)Nc2ncnn2C1c1ccc(C)o1 (stereo not given)	87.5%	99% (inactive)	87.5% (inactive)	104% (inactive)	99.3% (inactive)	11.7% (inactive)	87.6%	99.3%	-0.26% (inactive)	-2.79% (inactive)
CCCCn1nnnc1SCC(=O)Nc1cccc(C)n1	108%	115% (inactive)	108% (inactive)	111% (inactive)	113% (inactive)	7.5% (inactive)	105%	113%	2.3% (inactive)	3.5% (inactive)
